Assay results: ChEMBL document CHEMBL4619723, “New CDK8 inhibitors as potential anti-leukemic agents - Design, synthesis and biological evaluation” (Bioorg Med Chem, 2020)
pEC50, pKd: −log10 of the molar value.

Legend:
[1] = biological target: NUAK family SNF1-like kinase 2 (Homo sapiens) (UniProt Q9H093); assay: Inhibition of biotinylated ligand binding to wild-type human partial length SNARK (P22 to A333 residues) expressed in mammalian expression system at 50 nM measured after 1 hr by kinomescan assay relative to control
Procedure, shortened: (§1)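 Competition binding: kinase was bound to streptavidin beads carrying a biotinylated ligand, with test compound at 50 nM, in 20% SeaBlock, 0.17x PBS, 0.05% Tween 20 and 6 mM DTT for 1 h at rt with shaking. After washing, kinase was eluted with 0.5 μM free ligand and quantified by qPCR. Result is POC relative to the DMSO (100%) and control-compound (0%) references.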

[2] = biological target: Serine/threonine-protein kinase PLK4 (Homo sapiens) (UniProt O00444); assay: Inhibition of biotinylated ligand binding to wild-type human partial length PLK4 (M1 to S273 residues) expressed in mammalian expression system at 50 nM measured after 1 hr by kinomescan assay relative to control; procedure, shortened: as §1
[3] = biological target: 1-phosphatidylinositol 3-phosphate 5-kinase (Homo sapiens) (UniProt Q9Y2I7); assay: Inhibition of biotinylated ligand binding to wild-type human partial length PIKFYVE (F1512 to C2098 residues) expressed in mammalian expression system at 50 nM measured after 1 hr by kinomescan assay relative to control
[4] = biological target: Interleukin-1 receptor-associated kinase 3 (Homo sapiens) (UniProt Q9Y616); assay: Inhibition of biotinylated ligand binding to wild-type human partial length IRAK3 (V147 to E596 residues) expressed in bacterial expression system at 50 nM measured after 1 hr by kinomescan assay relative to control
Procedure, shortened: (§2)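 Kinase-tagged T7 phage was grown in an E. coli BL21-derived host at 32 °C until lysis, and the lysate was clarified. Kinase was bound to streptavidin beads carrying a biotinylated ligand, with test compound at 50 nM (final DMSO), in binding buffer for 1 h at rt. Bound kinase was eluted and quantified by qPCR. Result is POC relative to the DMSO (100%) and control-compound (0%) references.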

[5] = biological target: Cyclin-dependent kinase 7 (Homo sapiens) (UniProt P50613); assay: Inhibition of biotinylated ligand binding to wild-type human full length CDK7 (M1 to L344 residues) expressed in mammalian expression system at 50 nM measured after 1 hr by kinomescan assay relative to control; procedure, shortened: as §1
[6] = biological target: Cyclin-dependent kinase 8 (Homo sapiens, UniProt P49336); assay: Inhibition of biotinylated ligand binding to wild-type human partial length CDK8 (M1 to T360 residues) expressed in Escherichia coli BL21 measured after 1 hr by kinomescan assay
[7] = biological target: G protein-coupled receptor kinase 4 (Homo sapiens) (UniProt P32298); assay: Inhibition of biotinylated ligand binding to wild-type human full length GRK4 (M1 to C578 residues) expressed in bacterial expression system at 50 nM measured after 1 hr by kinomescan assay relative to control; procedure, shortened: as §2
[8] = biological target: Serine/threonine-protein kinase pim-2 (Homo sapiens) (UniProt Q9P1W9); assay: Inhibition of biotinylated ligand binding to wild-type human partial length PIM2 (M1 to E291 residues) expressed in bacterial expression system at 50 nM measured after 1 hr by kinomescan assay relative to control
[9] = biological target: Rho-associated protein kinase 1 (Homo sapiens) (UniProt Q13464); assay: Inhibition of biotinylated ligand binding to wild-type human partial length ROCK1 (M1 to R415 residues) expressed in mammalian expression system at 50 nM measured after 1 hr by kinomescan assay relative to control; procedure, shortened: as §1
[10] = biological target: SRSF protein kinase 3 (Homo sapiens) (UniProt Q9UPE1); assay: Inhibition of biotinylated ligand binding to wild-type human partial length SRPK3 (P41 to P567 residues) expressed in bacterial expression system at 50 nM measured after 1 hr by kinomescan assay relative to control; procedure, shortened: as §2
[11] = biological target: Serine/threonine-protein kinase 32A (Homo sapiens) (UniProt Q8WU08); assay: Inhibition of biotinylated ligand binding to wild-type human full length YANK1 (M1 to L396 residues) expressed in mammalian expression system at 50 nM measured after 1 hr by kinomescan assay relative to control; procedure, shortened: as §1
[12] = biological target: Dual specificity protein kinase CLK4 (Homo sapiens) (UniProt Q9HAZ1); assay: Inhibition of biotinylated ligand binding to wild-type human partial length CLK4 (R135 to K481 residues) expressed in bacterial expression system at 50 nM measured after 1 hr by kinomescan assay relative to control; procedure, shortened: as §2
[13] = biological target: Serine/threonine-protein kinase MAK (Homo sapiens) (UniProt P20794); assay: Inhibition of biotinylated ligand binding to wild-type human partial length MAK (M1 to P314 residues) expressed in bacterial expression system at 50 nM measured after 1 hr by kinomescan assay relative to control
[14] = biological target: Mitogen-activated protein kinase 13 (Homo sapiens) (UniProt O15264); assay: Inhibition of biotinylated ligand binding to wild-type human full length p38-delta (M1 to L365 residues) expressed in bacterial expression system at 50 nM measured after 1 hr by kinomescan assay relative to control; procedure, shortened: as §2
[15] = biological target: Phosphatidylinositol 4-phosphate 5-kinase type-1 alpha (Homo sapiens) (UniProt Q99755); assay: Inhibition of biotinylated ligand binding to wild-type human full length PIP5K1A (M1 to H562 residues) expressed in bacterial expression system at 50 nM measured after 1 hr by kinomescan assay relative to control; procedure, shortened: as §2
[16] = biological target: Serine/threonine-protein kinase RIO2 (Homo sapiens) (UniProt Q9BVS4); assay: Inhibition of biotinylated ligand binding to wild-type human partial length RIOK2 (M1 to D313 residues) expressed in mammalian expression system at 50 nM measured after 1 hr by kinomescan assay relative to control; procedure, shortened: as §1
[17] = biological target: Rho-associated protein kinase 2 (Homo sapiens) (UniProt O75116); assay: Inhibition of biotinylated ligand binding to wild-type human partial length ROCK2 (M1 to T431 residues) expressed in mammalian expression system at 50 nM measured after 1 hr by kinomescan assay relative to control; procedure, shortened: as §1
[18] = Selectivity ratio of EC50 for rat NRK cells to EC50 for human MOLM13 cells; format: toxicity; settings: NRK cells versus MOLM13 cells, read-out: Ratio EC50
[19] = Selectivity ratio of EC50 for rat NRK cells to EC50 for human OCI-AML3 cells; format: toxicity; settings: NRK cells versus OCI-AML3 cells, read-out: Ratio EC50
[20] = Selectivity ratio of EC50 for rat NRK cells to EC50 for human MV4-11 cells; format: toxicity; settings: NRK cells versus MV4-11 cells, read-out: Ratio EC50
[21] = Selectivity ratio of EC50 for rat H9c2 cells to EC50 for human MOLM13 cells; format: toxicity; settings: H9c2 cells versus MOLM13 cells, read-out: Ratio EC50
[22] = Selectivity ratio of EC50 for rat H9c2 cells to EC50 for human MV4-11 cells; format: toxicity; settings: H9c2 cells versus MV4-11 cells, read-out: Ratio EC50
[23] = tested on: MOLM-13; assay: cells; settings: Homo sapiens, MOLM-13, 48 h
[24] = tested on: NRK; assay: cells; settings: Rattus norvegicus, 48 h
[25] = tested on: H9c2; assay: cells; settings: Rattus norvegicus, H9c2, 48 h

Sequence of Dual specificity protein kinase CLK4 (Homo sapiens) (Q9HAZ1 whole entry, looked up, the tested form may be a part): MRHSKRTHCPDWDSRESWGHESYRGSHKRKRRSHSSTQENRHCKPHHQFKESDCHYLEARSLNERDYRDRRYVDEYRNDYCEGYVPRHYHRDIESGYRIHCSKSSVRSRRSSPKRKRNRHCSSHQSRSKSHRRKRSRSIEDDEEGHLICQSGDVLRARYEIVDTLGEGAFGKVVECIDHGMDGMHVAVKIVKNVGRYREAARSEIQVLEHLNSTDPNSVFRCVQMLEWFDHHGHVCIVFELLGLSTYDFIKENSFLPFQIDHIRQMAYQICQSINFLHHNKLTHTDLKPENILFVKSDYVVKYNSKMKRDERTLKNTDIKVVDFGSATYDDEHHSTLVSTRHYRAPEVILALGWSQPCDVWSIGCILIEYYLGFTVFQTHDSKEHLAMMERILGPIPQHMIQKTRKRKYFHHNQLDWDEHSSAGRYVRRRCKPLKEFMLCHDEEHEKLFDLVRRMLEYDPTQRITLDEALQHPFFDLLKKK
Sequence of Rho-associated protein kinase 2 (Homo sapiens) (O75116 whole entry, looked up, the tested form may be a part): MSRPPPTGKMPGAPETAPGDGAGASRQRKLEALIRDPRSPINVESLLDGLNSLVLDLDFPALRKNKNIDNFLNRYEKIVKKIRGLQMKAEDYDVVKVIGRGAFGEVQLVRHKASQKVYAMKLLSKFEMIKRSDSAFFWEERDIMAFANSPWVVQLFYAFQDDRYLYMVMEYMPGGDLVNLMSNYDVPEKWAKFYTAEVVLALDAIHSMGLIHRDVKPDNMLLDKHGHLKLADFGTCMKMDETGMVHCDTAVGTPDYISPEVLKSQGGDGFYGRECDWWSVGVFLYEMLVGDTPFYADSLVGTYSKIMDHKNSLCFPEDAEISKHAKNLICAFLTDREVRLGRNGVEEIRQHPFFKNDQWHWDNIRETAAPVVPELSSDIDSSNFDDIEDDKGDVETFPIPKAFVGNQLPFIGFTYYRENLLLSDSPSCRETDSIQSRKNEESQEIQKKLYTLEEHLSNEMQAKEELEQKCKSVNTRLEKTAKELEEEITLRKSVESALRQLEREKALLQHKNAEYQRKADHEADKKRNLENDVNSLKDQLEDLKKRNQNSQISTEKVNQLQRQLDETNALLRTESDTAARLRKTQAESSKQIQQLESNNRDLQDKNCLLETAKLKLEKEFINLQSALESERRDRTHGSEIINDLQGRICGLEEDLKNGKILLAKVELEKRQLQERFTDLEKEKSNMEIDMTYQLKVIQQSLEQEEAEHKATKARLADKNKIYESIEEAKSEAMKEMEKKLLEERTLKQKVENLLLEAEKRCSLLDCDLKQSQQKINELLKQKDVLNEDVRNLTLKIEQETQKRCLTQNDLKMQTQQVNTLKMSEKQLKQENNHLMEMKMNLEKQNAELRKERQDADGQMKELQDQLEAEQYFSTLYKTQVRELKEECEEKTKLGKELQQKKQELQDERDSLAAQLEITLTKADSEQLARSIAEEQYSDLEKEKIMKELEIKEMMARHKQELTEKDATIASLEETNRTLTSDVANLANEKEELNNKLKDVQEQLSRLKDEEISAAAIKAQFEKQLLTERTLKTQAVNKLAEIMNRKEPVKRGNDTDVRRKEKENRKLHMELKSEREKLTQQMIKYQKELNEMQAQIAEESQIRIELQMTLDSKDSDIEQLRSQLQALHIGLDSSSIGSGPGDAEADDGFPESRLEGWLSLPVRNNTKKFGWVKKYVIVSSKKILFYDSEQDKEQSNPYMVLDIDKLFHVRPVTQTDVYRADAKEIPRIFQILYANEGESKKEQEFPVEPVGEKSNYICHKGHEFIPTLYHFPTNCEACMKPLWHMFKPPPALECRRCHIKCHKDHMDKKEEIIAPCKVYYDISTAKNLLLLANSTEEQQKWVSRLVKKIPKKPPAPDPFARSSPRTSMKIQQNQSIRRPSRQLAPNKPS
Sequence of Cyclin-dependent kinase 8 (P49336 whole entry, the tested form may be a part): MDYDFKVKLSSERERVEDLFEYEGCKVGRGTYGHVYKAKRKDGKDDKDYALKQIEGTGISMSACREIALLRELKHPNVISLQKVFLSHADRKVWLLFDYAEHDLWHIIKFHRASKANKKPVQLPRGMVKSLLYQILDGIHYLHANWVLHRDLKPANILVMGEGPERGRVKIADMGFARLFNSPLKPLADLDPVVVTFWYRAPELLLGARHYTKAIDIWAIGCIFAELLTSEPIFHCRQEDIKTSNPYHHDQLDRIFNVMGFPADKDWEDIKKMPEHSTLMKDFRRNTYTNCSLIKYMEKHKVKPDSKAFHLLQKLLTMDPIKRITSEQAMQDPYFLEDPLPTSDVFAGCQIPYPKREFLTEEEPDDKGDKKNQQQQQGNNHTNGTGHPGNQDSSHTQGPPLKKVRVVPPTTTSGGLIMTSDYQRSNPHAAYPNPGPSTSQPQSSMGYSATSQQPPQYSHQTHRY
Sequence of Phosphatidylinositol 4-phosphate 5-kinase type-1 alpha (Homo sapiens) (Q99755 whole entry, the tested form may be a part): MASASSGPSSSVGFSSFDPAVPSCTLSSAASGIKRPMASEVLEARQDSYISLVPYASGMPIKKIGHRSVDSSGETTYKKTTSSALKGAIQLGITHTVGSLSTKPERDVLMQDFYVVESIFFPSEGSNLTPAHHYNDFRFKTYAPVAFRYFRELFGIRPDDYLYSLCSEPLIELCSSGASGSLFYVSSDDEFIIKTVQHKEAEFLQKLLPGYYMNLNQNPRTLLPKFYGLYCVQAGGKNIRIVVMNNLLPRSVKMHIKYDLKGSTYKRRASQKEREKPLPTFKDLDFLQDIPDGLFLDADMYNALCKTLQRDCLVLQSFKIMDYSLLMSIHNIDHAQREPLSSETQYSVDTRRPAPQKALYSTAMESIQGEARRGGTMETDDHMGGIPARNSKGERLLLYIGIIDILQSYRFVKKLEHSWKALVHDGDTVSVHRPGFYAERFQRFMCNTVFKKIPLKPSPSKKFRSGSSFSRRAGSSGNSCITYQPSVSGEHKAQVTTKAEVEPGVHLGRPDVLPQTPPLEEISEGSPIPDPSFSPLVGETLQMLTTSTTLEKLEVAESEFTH
Sequence of Serine/threonine-protein kinase pim-2 (Homo sapiens) (Q9P1W9 whole entry, looked up, the tested form may be a part): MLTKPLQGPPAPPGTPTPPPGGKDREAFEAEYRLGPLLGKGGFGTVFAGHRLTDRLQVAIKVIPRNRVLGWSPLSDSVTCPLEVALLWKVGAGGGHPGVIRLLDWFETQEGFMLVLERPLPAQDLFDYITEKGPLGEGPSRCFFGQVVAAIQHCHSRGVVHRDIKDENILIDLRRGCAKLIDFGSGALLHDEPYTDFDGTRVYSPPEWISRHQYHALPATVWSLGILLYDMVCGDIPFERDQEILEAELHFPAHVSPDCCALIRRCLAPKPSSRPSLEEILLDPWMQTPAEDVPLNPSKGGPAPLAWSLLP
Sequence of Serine/threonine-protein kinase RIO2 (Homo sapiens) (Q9BVS4 whole entry, looked up, the tested form may be a part): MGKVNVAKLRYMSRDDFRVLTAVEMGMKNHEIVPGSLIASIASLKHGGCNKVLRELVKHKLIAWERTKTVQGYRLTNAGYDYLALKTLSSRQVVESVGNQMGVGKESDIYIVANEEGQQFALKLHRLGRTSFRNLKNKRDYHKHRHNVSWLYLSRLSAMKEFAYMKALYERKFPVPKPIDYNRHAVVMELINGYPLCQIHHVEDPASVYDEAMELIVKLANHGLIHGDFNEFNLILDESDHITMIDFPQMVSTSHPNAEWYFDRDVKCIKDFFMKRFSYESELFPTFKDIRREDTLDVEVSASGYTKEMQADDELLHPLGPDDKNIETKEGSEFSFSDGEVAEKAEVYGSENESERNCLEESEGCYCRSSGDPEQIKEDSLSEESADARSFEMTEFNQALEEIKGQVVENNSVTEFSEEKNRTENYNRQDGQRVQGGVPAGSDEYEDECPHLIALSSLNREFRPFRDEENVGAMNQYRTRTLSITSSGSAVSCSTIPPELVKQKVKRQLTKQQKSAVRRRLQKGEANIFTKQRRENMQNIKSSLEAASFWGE
Sequence of SRSF protein kinase 3 (Homo sapiens) (Q9UPE1 whole entry, the tested form may be a part): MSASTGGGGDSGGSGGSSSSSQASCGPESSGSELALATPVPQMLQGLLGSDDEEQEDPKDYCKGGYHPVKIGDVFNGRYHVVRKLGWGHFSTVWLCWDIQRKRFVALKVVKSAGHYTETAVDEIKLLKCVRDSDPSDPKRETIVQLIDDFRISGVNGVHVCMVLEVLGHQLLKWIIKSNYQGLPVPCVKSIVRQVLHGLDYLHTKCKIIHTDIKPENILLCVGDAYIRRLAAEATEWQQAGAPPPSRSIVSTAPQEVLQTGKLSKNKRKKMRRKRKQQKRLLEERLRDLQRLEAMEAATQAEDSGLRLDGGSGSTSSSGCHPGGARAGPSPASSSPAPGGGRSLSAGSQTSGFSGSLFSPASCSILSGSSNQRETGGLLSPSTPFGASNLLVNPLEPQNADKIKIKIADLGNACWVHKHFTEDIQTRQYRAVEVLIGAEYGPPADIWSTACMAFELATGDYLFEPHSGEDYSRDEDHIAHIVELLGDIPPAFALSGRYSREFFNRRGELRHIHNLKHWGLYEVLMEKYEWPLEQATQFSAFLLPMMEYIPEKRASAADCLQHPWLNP
Sequence of Cyclin-dependent kinase 7 (Homo sapiens) (P50613 whole entry, the tested form may be a part): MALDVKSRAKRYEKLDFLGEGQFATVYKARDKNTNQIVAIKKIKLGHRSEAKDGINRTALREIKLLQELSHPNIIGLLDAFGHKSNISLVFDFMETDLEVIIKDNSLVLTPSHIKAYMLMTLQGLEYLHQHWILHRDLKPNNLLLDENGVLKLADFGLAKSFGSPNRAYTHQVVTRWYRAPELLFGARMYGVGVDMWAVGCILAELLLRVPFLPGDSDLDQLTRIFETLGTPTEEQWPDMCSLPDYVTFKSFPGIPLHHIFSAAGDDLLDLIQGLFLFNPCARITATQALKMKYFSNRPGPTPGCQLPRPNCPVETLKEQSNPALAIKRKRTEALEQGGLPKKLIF

CN(C)[C@@H]1CC[C@@]2(C)[C@@H](CC[C@@H]3[C@@H]2CC[C@]2(C)C(c4cccc5cnccc45)=CC[C@@H]32)C1
inhibition [1]: > 80%
inhibition [2]: > 80%
inhibition [3]: > 80%
inhibition [4]: > 80%
inhibition [5]: > 80%
pKd [6]: 8.46
inhibition [7]: > 80%
inhibition [8]: > 80%
inhibition [9]: > 80%
inhibition [10]: > 80%
inhibition [11]: > 80%
inhibition [12]: > 80%
inhibition [13]: > 80%
inhibition [14]: > 80%
inhibition [15]: > 80%
inhibition [16]: > 80%
inhibition [17]: > 80%
selectivity ratio [18]: 3 to 4
selectivity ratio [19]: 3 to 4
selectivity ratio [20]: 3 to 4
selectivity ratio [21]: 3 to 4
selectivity ratio [22]: 3 to 4
pEC50 [23]: 5.23
pEC50 [24]: 4.79
pEC50 [25]: 4.60 to 4.90
